These results are taken from ChEMBL document CHEMBL3351820, “Development of novel membrane active lipidated peptidomimetics active against drug resistant clinical isolates” (Bioorg Med Chem, 2014).

The test system of data set [1] is Aspergillus fumigatus. Description: Antifungal activity against fluconazole-resistant Aspergillus fumigatus IGMC/LM1/0336 after 24 hrs by M27-A method. Type of data set: functional. To be noted: IGMC/LM1/0336, 24 h. An outline of the steps: (§1)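 Fungi at 2.5×10^3 cfu/mL in RPMI 1640 (L-glutamine, no glucose or NaHCO3, pH 7.0 with 0.165 M MOPS). Mixed 1:1 with serial 2-fold dilutions in water, incubated at 37 °C with shaking, 24 h for A. fumigatus and 48–72 h for C. albicans. Growth read by absorbance at 600 nm. MIC taken as the lowest concentration with no growth.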

The next data set has as its system Aspergillus niger. In words: Antifungal activity against Aspergillus niger ATCC 64028 after 24 hrs by M27-A method. It counts as functional. The settings on record: ATCC 64028, 24 h. An outline of the steps:
(§2)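 Fungi at 2.5×10^3 cfu/mL in RPMI 1640 (L-glutamine, no glucose or NaHCO3, buffered pH 7.0 with 0.165 M MOPS), mixed 1:1 with serial 2-fold aqueous dilutions. Incubated at 37 °C with shaking, 24 h for Aspergillus, 48-72 h for Candida and Cryptococcus; A600 read. MIC taken as lowest concentration with no growth.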

Data set [2] can be described thus: Membrane permeabilization activity assessed as release of calcein from PE/PG liposomes at 4 ug/ml after 5 mins by spectrofluorimetry. Type of data set: ADME. An outline of the steps: (§3)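 Calcein-loaded LUVs, PE/PG (bacterial mimic) or PC/PE/PI/ergosterol (fungal mimic), exposed to 1-20 μg/mL for 5 min before fluorescence reading. Triton X-100 in Tris-HCl/NaCl/EDTA buffer sets 100% leakage; % leakage = 100(F−F0)/(Ft−F0). Run in triplicate, two independent experiments, mean ± SD.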

Data set [3] is described as follows: Membrane permeabilization activity assessed as release of calcein from PC/PE/PI/ergosterol liposomes at 20 ug/ml after 5 mins by spectrofluorimetry. Type of data set: ADME. An outline of the steps: as §3
The nature of data set [4]: Membrane permeabilization activity assessed as release of calcein from PE/PG liposomes at 20 ug/ml after 5 mins by spectrofluorimetry. It counts as ADME. The procedure, abridged:
as §3

The nature of data set [5]: Membrane permeabilization activity assessed as release of calcein from PC/PE/PI/ergosterol liposomes at 4 ug/ml after 5 mins by spectrofluorimetry. It counts as ADME. The procedure, abridged: as §3
Data set [6] concerns Escherichia coli. Description: Antibacterial activity against Escherichia coli MTCC 0723 after 18 hrs by micro dilution broth assay. Type of data set: functional. To be noted: MTCC 0723, 18 h. An outline of the steps: (§4)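 Broth microdilution (modified CLSI): mid-log inoculum at 10^5 CFU/mL in Mueller-Hinton broth; serial 2-fold dilutions of sample in 0.001% acetic acid with 0.2% BSA added. Incubated overnight at 37 °C with agitation; A600 read at 18 h. Drug-free culture and uninoculated broth as controls; triplicate.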

Data set [7] deals with Escherichia coli. In words: Antibacterial activity against imipenem-resistant Escherichia coli PGI/ DML02292 clinical isolate after 18 hrs by micro dilution broth assay. Type of data set: functional. To be noted: PGI/ DML02292, 18 h.
The subject of the next data set is Pseudomonas aeruginosa. In words: Antibacterial activity against Pseudomonas aeruginosa MTCC 2295 after 18 hrs by micro dilution broth assay. It counts as functional. To be noted: MTCC 2295, 18 h. An outline of the steps: as §4
The test system of data set [8] is Staphylococcus aureus. Description: Antibacterial activity against Staphylococcus aureus MTCC 3160 after 18 hrs by micro dilution broth assay. It counts as functional. The settings on record: MTCC 3160, 18 h. The procedure, abridged: as §4
Data set [9] relates to Staphylococcus aureus. In words: Antibacterial activity against methicillin-resistant Staphylococcus aureus PGI/ DML03149 clinical isolate after 18 hrs by micro dilution broth assay. It counts as functional. To be noted: PGI/ DML03149, 18 h.
The test system of a further data set is Bacillus subtilis. Description: Antibacterial activity against Bacillus subtilis MTCC 2763 after 18 hrs by micro dilution broth assay. Type of data set: functional. To be noted: MTCC 2763, 18 h. An outline of the steps: as §4
A short description of data set [10]: Hemolytic activity in human RBCs. It counts as ADME, cell-based, Erythrocyte. The settings on record: red blood cells (RBCs). An outline of the steps: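 Washed fresh human erythrocytes, 4% (v/v) in PBS (35 mM phosphate, 150 mM NaCl, pH 7.2), mixed 1:1 with 2-fold dilutions in PBS. Incubated 1 h at 37 °C without agitation, then centrifuged at 1000 g for 5 min. Supernatant hemoglobin read at 440 nm; % hemolysis = 100(A−A0)/(At−A0).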

Data set [11] in a line: Therapeutic index, ratio of HC50 for human RBCs to MIC for Escherichia coli MTCC 0723. The settings on record: red blood cells (RBCs), read-out: TI.
A short description of data set [12]: Therapeutic index, ratio of HC50 for human RBCs to MIC for Staphylococcus aureus MTCC 3160. The settings on record: red blood cells (RBCs), read-out: TI.
The subject of data set [13] is Candida albicans. In words: Antifungal activity against Candida albicans ATCC 24433 after 48 to 72 hrs by M27-A method. It counts as functional. The procedure, abridged: as §2
The test system of data set [14] is Candida albicans. In words: Antifungal activity against fluconazole-resistant Candida albicans PGI/ DML0109 clinical isolate after 48 to 72 hrs by M27-A method. It counts as functional. The procedure, abridged: as §1
The subject of the next data set is Cryptococcus neoformans. Description: Antifungal activity against Cryptococcus neoformans ATCC 2344 after 48 to 72 hrs by M27-A method. Type of data set: functional. An outline of the steps:
as §2

For data set [15], the system named is Aspergillus fumigatus. Description: Antifungal activity against Aspergillus fumigatus ATCC 42203 after 24 hrs by M27-A method. Type of data set: functional. The settings on record: ATCC 42203, 24 h. The procedure, abridged:
as §2

Each structure is given as a SMILES string. Converted amounts (≈) assume the structure as drawn. Where a SMILES comes first, the peptide text is derived from it. [ ]: non-standard residue; d: D form. The star is where a group is joined. Palmitoyl = CCCCCCCCCCCCCCCC(=O)*; Lauroyl = CCCCCCCCCCCC(=O)*; Decanoyl = CCCCCCCCCC(=O)*; 3Abz = Nc1cccc(C(=O)O)c1; Orn = NCCC[CH](N)C(=O)O

As to `CCCCCCCCCC(=O)Nc1cccc(C(=O)NC(CCCN)C(=O)NC(CCCN)C(=O)NC(CCCN)C(=O)NC(CCCN)C(N)=O)c1` (stereo not drawn) ({Decanoyl-3Abz}-[Orn][Orn][Orn][Orn]-NH2; configuration not given here), the MIC against Aspergillus fumigatus [1] came out at 25 µg/mL (≈ 33.5 µM); against Aspergillus niger, 31.5 µg/mL (≈ 42.2 µM); in the data set with Escherichia coli [6], 17.5 µg/mL (≈ 23.4 µM); in the data set with Escherichia coli [7], 25 µg/mL (≈ 33.5 µM); with Pseudomonas aeruginosa, 25 µg/mL (≈ 33.5 µM); with Staphylococcus aureus [8], 20 µg/mL (≈ 26.8 µM). For the same molecule, the minimum inhibitory concentration (MIC) against Staphylococcus aureus [9] amounted to 35 µg/mL (≈ 46.9 µM); against Bacillus subtilis it was 100 µg/mL (≈ 134 µM); in the data set on Candida albicans [13], 50 µg/mL (≈ 66.9 µM); with Candida albicans [14], 50 µg/mL (≈ 66.9 µM); against Cryptococcus neoformans it was 50 µg/mL (≈ 66.9 µM); with Aspergillus fumigatus [15], 25 µg/mL (≈ 33.5 µM). The Activity in [2] is reported as 11%; in data set [3], 45%; in data set [4], 67%; in data set [5], 17%. This molecule registered an HC50 in [10] of 1000 µg/mL. Moreover, the selectivity ratio in data set [11] was determined as 57.1; in data set [12], 50.
With `CCCCCCCCCCCC(=O)Nc1cccc(C(=O)NC(CCCN)C(=O)NC(CCCN)C(=O)NC(CCCN)C(=O)NC(CCCN)C(N)=O)c1` (stereo not drawn) ({Lauroyl-3Abz}-[Orn][Orn][Orn][Orn]-NH2; configuration not given here), the MIC is 5.5 µg/mL (≈ 7.1 µM) in the data set with Aspergillus fumigatus [1]; 6.25 µg/mL (≈ 8.06 µM) against Aspergillus niger; 1.5 µg/mL (≈ 1.94 µM) in the data set with Escherichia coli [6]; 5.5 µg/mL (≈ 7.1 µM) in the data set on Escherichia coli [7]; 1.5 µg/mL (≈ 1.94 µM) in the data set with Pseudomonas aeruginosa; 2.5 µg/mL (≈ 3.23 µM) in the data set on Staphylococcus aureus [8]. In addition, the MIC against Staphylococcus aureus [9] came to 3.25 µg/mL (≈ 4.19 µM); against Bacillus subtilis, 15.5 µg/mL (≈ 20 µM); in the data set with Candida albicans [13], 5.5 µg/mL (≈ 7.1 µM); with Candida albicans [14] it was 7.5 µg/mL (≈ 9.68 µM); against Cryptococcus neoformans, 10.5 µg/mL (≈ 13.5 µM); against Aspergillus fumigatus [15], 5 µg/mL (≈ 6.45 µM). The molecule further came in with an HC50 in data set [10] of 750 µg/mL. Also, the selectivity ratio in data set [11] was determined as 500; in [12], 300.
For `CCCCCCCCCCCCCCCC(=O)Nc1cccc(C(=O)NC(CCCN)C(=O)NC(CCCN)C(=O)NC(CCCN)C(=O)NC(CCCN)C(N)=O)c1` (stereo not drawn) ({Palmitoyl-3Abz}-[Orn][Orn][Orn][Orn]-NH2; configuration not given here), the MIC against Aspergillus fumigatus [1] turned out to be 3.5 µg/mL (≈ 4.21 µM); against Aspergillus niger it was 3.1 µg/mL (≈ 3.73 µM); with Escherichia coli [6], 2 µg/mL (≈ 2.41 µM); against Escherichia coli [7], 3.5 µg/mL (≈ 4.21 µM); in the data set on Pseudomonas aeruginosa it was 3.1 µg/mL (≈ 3.73 µM); with Staphylococcus aureus [8], 3 µg/mL (≈ 3.61 µM). Further, the MIC against Staphylococcus aureus [9] was 5 µg/mL (≈ 6.02 µM); in the data set with Bacillus subtilis it was 20 µg/mL (≈ 24.1 µM); in the data set with Candida albicans [13] it was 2 µg/mL (≈ 2.41 µM); with Candida albicans [14], 3.5 µg/mL (≈ 4.21 µM); in the data set on Cryptococcus neoformans it was 5 µg/mL (≈ 6.02 µM); with Aspergillus fumigatus [15], 1.5 µg/mL (≈ 1.8 µM). In data set [10], this molecule gave an HC50 of 350 µg/mL. Besides, the selectivity ratio in data set [11] is 175; in [12] it was 117.
On to `C[C@@H]1[C@H](O)[C@@H](C)/C=C/C=C/C=C/C=C/C=C/C=C/C=C/[C@H](O[C@@H]2O[C@H](C)[C@@H](O)[C@H](N)[C@@H]2O)C[C@@H]2O[C@](O)(C[C@@H](O)C[C@@H](O)[C@H](O)CC[C@@H](O)C[C@@H](O)CC(=O)O[C@H]1C)C[C@H](O)[C@H]2C(=O)O` [AMPHOTERICIN B], for which the minimum inhibitory concentration (MIC) against Aspergillus fumigatus [1] was determined as 0.9 µg/mL (≈ 0.974 µM); with Aspergillus niger it was 0.5 µg/mL (≈ 0.541 µM); against Candida albicans [13], 0.5 µg/mL (≈ 0.541 µM); against Candida albicans [14], 0.7 µg/mL (≈ 0.758 µM); against Cryptococcus neoformans, 0.3 µg/mL (≈ 0.325 µM); with Aspergillus fumigatus [15], 0.3 µg/mL (≈ 0.325 µM).
Take `O=C(O)c1cn(C2CC2)c2cc(N3CCNCC3)c(F)cc2c1=O` [CIPROFLOXACIN]: the values for the MIC against Pseudomonas aeruginosa, against Staphylococcus aureus [8] and with Bacillus subtilis were 0.3 µg/mL (≈ 0.905 µM), 0.2 µg/mL (≈ 0.604 µM) and 0.5 µg/mL (≈ 1.51 µM), respectively.
